In one series the test system is Vero. Briefly: Cytotoxicity determined in (african green monkey kidney) Vero cells, expressed as IC50. Type of series: functional, cell-based. Particulars: Chlorocebus sabaeus. In a few lines:
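Vero cells were seeded in log phase at 5 × 10³ cells/well with 10-fold serial drug dilutions and incubated 3 days at 37 °C in 5% CO2. Viability was read by MTT: overnight dye incubation, 5 h solubilization, absorbance at 570 nm.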

A further series relates to CCRF-CEM. Briefly: Cytotoxicity determined in (T-lymphoblastoid cell line) CEM cells, expressed as IC50. Type of series: functional, cell-based. Particulars: Homo sapiens. Put shortly:
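CEM T-lymphoblastoid cells were seeded in log phase at 2.5 × 10³ cells/well with 10-fold serial drug dilutions and incubated 4 days at 37 °C in 5% CO2. Viability was read as MTT reduction: dye added overnight, formazan solubilized 5 h, absorbance at 570 nm.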

Series [1] in a line: Cytotoxicity determined in uninfected PHA-stimulated human PBM cells (PBMCs), expressed as IC50. Type of series: functional, cell-based. Particulars: PBMC. Put shortly:
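Uninfected PHA-stimulated PBM cells from seronegative donors, isolated by single-step Ficoll-Hypaque, were seeded at 5 × 10⁴ cells/well with 10-fold serial drug dilutions. After 5 days at 37 °C in 5% CO2, MTT dye was added overnight, formazan solubilized 5 h, and absorbance read at 570 nm.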

Series [2] in a line: Activity against wild-type virus (HIV-1XXBRU) in human PBM cells, expressed as EC50.
Series [3] is described as follows: Fold increase ratio of HIV-1M184V to HIV-1XXBRU. Type of series: functional. Put shortly: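 PHA-stimulated PBM cells were infected for 1 h with the molecular clones HIV-1 xxBru (wild type) or HIV-1 M184Vpitt, then cultured 5 days with 10-fold serial dilutions. EC50 came from supernatant RT activity by the median effect method, and the ratio was taken as mutant EC50 over wild-type EC50.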

Series [4] can be described thus: Activity against Lamivudine-resistant virus (HIV-1M184V) in human PBM cells, expressed as EC50. Type of series: functional, cell-based. Put shortly:
(§1)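 PHA-stimulated (2-3 days) human PBM cells from seronegative donors, bulk-infected 1 h with molecular clones HIV-1 xxBru or M184V (100 TCID50/1 × 10⁷ cells in flask, or 200 TCID50/6 × 10⁵ cells/well in 24-well plate), then added to 10-fold serial compound dilutions. RPMI-1640 with IL-2 and DEAE-dextran; 5 days, 37 °C, 5% CO₂. Supernatant RT activity read out; EC50/EC90 by median effect method.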

A short description of series [5]: Activity against Lamivudine-resistant virus (HIV-1M184V) in human PBM cells, expressed as EC90. It is filed as functional. The following applies: PBMC. In a few lines:
as §1

A short description of series [6]: Half life determined at pH 2 buffer solution. It is filed as ADME. Put shortly:
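Nucleosides were held in pH 2 buffer and followed by TLC every 10 min for the first 3 h, then up to 6 h, to estimate half-life.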

A value given as a limit tells only on which side of the number the result lay.

Take `Nc1nc(O)c2ncn([C@H]3CC(F)(F)[C@H](CO)O3)c2n1`: the concentration for half-maximal inhibition (IC50) (in the series with Vero; in the series on CCRF-CEM; in series [1]) was more than 100 µM each time.

With `Cc1cn([C@H]2C=C(F)[C@H](CO)O2)c(=O)nc1O`, the IC50 (in the series on Vero; in the series with CCRF-CEM; in series [1]) was more than 100 µM throughout.

With `Nc1nc(O)c2ncn([C@@H]3CC(F)(F)[C@H](CO)O3)c2n1`, the IC50 (in the series on Vero; in the series on CCRF-CEM; in series [1]) was more than 100 µM in each case.

For `Nc1ccn([C@H]2CC(F)(F)[C@H](CO)O2)c(=O)n1`, the half-maximal inhibitory concentration (IC50) (with Vero; in the series on CCRF-CEM; in series [1]) was more than 100 µM throughout.

In the case of `O=c1ccn([C@H]2C=C(F)[C@H](CO)O2)c(=O)[nH]1`, the concentration for half-maximal inhibition (IC50) (in the series on Vero; with CCRF-CEM; in series [1]) was more than 100 µM throughout.

Regarding `Nc1ccn([C@@H]2CS[C@H](CO)O2)c(=O)n1` [LAMIVUDINE], the EC50 in series [2] was 0.035 µM; in series [4] it was more than 100 µM. The FI in series [3] is more than 2860. For the same compound, the concentration for an effect of 90% (EC90) in series [5] is more than 100 µM.

On to `Nc1nc(=O)n([C@H]2C=C(F)[C@H](CO)O2)cc1F`, for which the 50% inhibitory concentration (IC50) (with Vero; in the series with CCRF-CEM; in series [1]) was more than 100 µM in each case.

Consider `Nc1ccn([C@H]2C=C(F)[C@H](CO)O2)c(=O)n1`, for which the concentration for half-maximal inhibition (IC50) (in the series on Vero; with CCRF-CEM; in series [1]) was more than 100 µM throughout.

Turning to `Nc1ncnc2c1ncn2[C@H]1C=C(F)[C@H](CO)O1`, the IC50 (with Vero; in the series with CCRF-CEM; in series [1]) was more than 100 µM in each case.

`O=c1nc(O)ccn1[C@H]1CC(F)(F)[C@H](CO)O1`: the half-inhibitory concentration (IC50) (in the series with Vero; in the series on CCRF-CEM; in series [1]) was more than 100 µM throughout.

`OC[C@H]1O[C@@H](n2cnc3c(O)ncnc32)C=C1F`: the IC50 (with Vero; with CCRF-CEM; in series [1]) was more than 100 µM in each case.

On to `Nc1ncnc2c1ncn2[C@@H]1CC(F)(F)[C@H](CO)O1`, for which the IC50 (in the series on Vero; in the series with CCRF-CEM; in series [1]) was more than 100 µM in each case.

Regarding `Nc1nc(O)c2ncn([C@H]3C=C(F)[C@H](CO)O3)c2n1`, the IC50 (in the series with Vero; with CCRF-CEM; in series [1]) was more than 100 µM throughout.

In the case of `Nc1ncnc2c1ncn2[C@H]1CC(F)(F)[C@H](CO)O1`, the IC50 (in the series with Vero; in the series with CCRF-CEM; in series [1]) was more than 100 µM throughout.

As for `Nc1nc(=O)n([C@@H]2CC(F)(F)[C@H](CO)O2)cc1F`, the IC50 (in the series on Vero; with CCRF-CEM; in series [1]) was more than 100 µM in each case.

As to `Nc1nc(=O)n([C@@H]2C=C(F)[C@H](CO)O2)cc1F`, the EC50 was 0.009 µM in series [2] and 10.9 µM in series [4]. The concentration for half-maximal inhibition (IC50) (in the series with Vero; with CCRF-CEM; in series [1]) was more than 100 µM throughout. For the same compound, the FI in series [3] came to 1210. It took 67.4 µM to reach the 90% level in series [5] (EC90).

With `Nc1ncnc2c1ncn2[C@@H]1C=C(F)[C@H](CO)O1`, the IC50 (in the series on Vero; with CCRF-CEM; in series [1]) was more than 100 µM in each case.

As for `Cc1cn([C@H]2C[C@H](N=[N+]=[N-])[C@@H](CO)O2)c(=O)[nH]c1=O` [ZIDOVUDINE], the 50% effective concentration (EC50) in series [2] came to 0.01 µM; in series [4], 0.003 µM. Moreover, the FI in series [3] was 0.3. For the same compound, the EC90 in series [5] is 0.025 µM.

On to `Nc1ccn([C@@H]2C=C(F)[C@H](CO)O2)c(=O)n1`, for which the figures for the half-maximal effective concentration (EC50) in series [2] and in series [4] were 0.023 µM and 2.4 µM, respectively. Besides, the IC50 is more than 100 µM with Vero, more than 100 µM with CCRF-CEM and 86.9 µM in series [1]. Also, the FI in series [3] is 104. Moreover, the half-life in series [6] was 48 h. In series [5], this compound had a concentration for an effect of 90% (EC90) of 15.7 µM.

`Nc1nc(=O)n([C@H]2CC(F)(F)[C@H](CO)O2)cc1F`: the IC50 (in the series on Vero; in the series on CCRF-CEM; in series [1]) was more than 100 µM in each case.

`Nc1ccn([C@@H]2CC(F)(F)[C@H](CO)O2)c(=O)n1`: the half-maximal inhibitory concentration (IC50) (with Vero; in the series with CCRF-CEM; in series [1]) was more than 100 µM in each case.

As to `Nc1nc(O)c2ncn([C@@H]3C=C(F)[C@H](CO)O3)c2n1`, the values for the IC50 (in the series with Vero; with CCRF-CEM; in series [1]) were 36.5 µM, 58.4 µM and 17.4 µM, respectively.

With `Nc1ccn([C@@H]2CC[C@H](CO)O2)c(=O)n1`, the EC50 stood at 0.17 µM in series [2] and 2.9 µM in series [4]. In series [3], the FI is 17. The half-life in series [6] was 1 h. This compound came in with a 90% effect concentration (EC90) in series [5] of 28.2 µM.

As for `OC[C@@H]1O[C@H](n2cnc3c(O)ncnc32)CC1(F)F`, the IC50 (with Vero; in the series on CCRF-CEM; in series [1]) was more than 100 µM in each case.

For `Cc1cn([C@@H]2CC(F)(F)[C@H](CO)O2)c(=O)nc1O`, the IC50 (in the series with Vero; in the series with CCRF-CEM; in series [1]) was more than 100 µM each time.

Take `Cc1cn([C@H]2CC(F)(F)[C@H](CO)O2)c(=O)[nH]c1=O`: the IC50 (in the series with Vero; in the series on CCRF-CEM; in series [1]) was more than 100 µM each time.

As to `Cc1cn([C@@H]2C=C(F)[C@H](CO)O2)c(=O)nc1O`, the IC50 (in the series on Vero; with CCRF-CEM; in series [1]) was more than 100 µM in each case.

On to `OC[C@@H]1O[C@@H](n2cnc3c(O)ncnc32)CC1(F)F`, for which the IC50 (with Vero; in the series with CCRF-CEM; in series [1]) was more than 100 µM throughout.

Turning to `O=c1nc(O)ccn1[C@@H]1CC(F)(F)[C@H](CO)O1`, the IC50 (in the series with Vero; with CCRF-CEM; in series [1]) was more than 100 µM in each case.

Take `O=c1nc(O)ccn1[C@@H]1C=C(F)[C@H](CO)O1`: the values for the concentration for half-maximal inhibition (IC50) (in the series with Vero; in the series with CCRF-CEM; in series [1]) were more than 100 µM, 30.1 µM and more than 100 µM, respectively.

A word on the IC50: it is the concentration at which inhibition is half-maximal. By EC50 is commonly meant the concentration that produces a half-maximal response. A word on the EC90: it is the point of the concentration-response curve where the effect stands at 90%. The half-life is the time needed for the level to fall by half in the phase considered.

The values are drawn from ChEMBL document CHEMBL1136794, “l-2',3'-Didehydro-2',3'-dideoxy-3'-fluoronucleosides: synthesis, anti-HIV activity, chemical and enzymatic stability, and mechanism of resistance” (J Med Chem, 2003).
